Compound activity: PubChem BioAssay, several laboratories
Hits are enriched below; roughly 1.8% of the tested compounds scored in any of these assays.
eIF4H inh – inhibitors of RNA binding by human eIF4H; Q15056; eIF4H fluorescence polarization binding assay; inhibition, % at 35 µM; actives 0.94% (n = 290,000);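 further: calls also rest on retests at 20 µM and on dose response follow-up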
PABP polyA inh – PABP-poly(A) binding inhibition. PABP-poly(A) RNA binding, fluorescence polarization. calls only at 35 µM. actives 1% (n = 290,000). AID 2014;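 further: calls also rest on retests at 20 µM and on dose response follow-up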
MLLE-PAM2 inh – blocks PAM2 peptide binding to the PABP1 MLLE domain; P11940; actives 0.36% (n = 360,000); inhibition, % at 20 µM; GST-MLLE / FITC-PAM2 fluorescence polarization; in the data active means inhibition above about 35%, passing the limit was not always enough;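 further: plate controls were DMSO wells with GST-MLLE for no effect and wells lacking GST-MLLE protein for full effect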
UBC9 SUMO inh – SUMOylation inhibition; P63279; HTRF SUMOylation assay, SAE1/SAE2 + UBC9, in vitro; inhibition, % at 35 µM; actives 0.36% (n = 290,000); AID 2006; in the data active means inhibition above about 50%, passing the limit was not always enough; inconclusive means no clear call, values can overlap the other calls
Target sequence (P63279 whole entry, looked up): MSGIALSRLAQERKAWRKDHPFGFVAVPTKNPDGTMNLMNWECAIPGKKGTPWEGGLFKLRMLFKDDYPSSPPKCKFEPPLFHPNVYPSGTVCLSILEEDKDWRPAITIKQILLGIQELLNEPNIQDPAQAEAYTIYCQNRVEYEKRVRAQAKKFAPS
HCV core dimer – HCV core protein dimerization inhibition; actives 0.33% (n = 300,000); TR-FRET GST/Flag-core106 dimerization, 1536-well; AID 1899; inhibition, % at 5 µM;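 active means inhibition above the mean of all tested compounds plus 3 SD, set per screening campaign, cut at about 45% in these data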
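System: GST/Flag-tagged HCV core106 proteins. Incubation: compound-protein-antibody incubation 4 h at 22.5 °C. Technique: HTRF with 340 nm excitation, 617/671 nm emission. Medium: KF-containing HEPES buffer, pH 7.45, DTT, CHAPS, BSA. Read-out: inhibition (%) from 671 over 617 nm ratio. Also added: Eu(K)-anti-GST 90 ng/mL plus XL665-anti-Flag 1 µg/mL.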
eIF4E-4G inh – inhibitors of eIF4E and eIF4G interaction in translation initiation; actives 0.37% (n = 220,000); TR-FRET eIF4E-eIF4GI(517-606) binding, 2 h; inhibition, % at 21.7 µM; AID 782;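 active means inhibition above about 30%, limit read from the data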;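 further: 0% = full FRET control wells and 100% = background wells lacking eIF4GI fragment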
* marks the source's active call; other numbers are inactive results; i = inactive; u = inconclusive; x = no result shown; + = active, no number. Unless noted, how the calls were made is not given here.

SMILES	eIF4H inh	PABP polyA inh	MLLE-PAM2 inh	UBC9 SUMO inh	HCV core dimer	eIF4E-4G inh
OC(c1ccc(F)cc1)c1nc(-c2ccoc2)cs1 (stereo not drawn)	x	x	6	x	x	x
O=C(OCC(=O)c1ccc(Cl)s1)c1cnccn1	8	i	-21	21	54*	x
O=C(Nc1ccc(-c2nc3ccc(NC(=O)c4cccs4)cc3[nH]2)cc1)c1cccs1	-26	i	1	56*	-3	-41
CC(C)N1CCC1(C)C(=O)Nc1cccc(C#N)c1 (stereo not drawn)	x	x	10	x	x	x
Cc1ccc(C(=O)O)cc1NS(=O)(=O)c1ccc2c(c1)oc(=O)n2C	77	+	-2	12	x	x
COc1cccc(NC(=O)CSC(N)=O)c1	5	i	38*	18	0	2
Cc1cc2nc3s/c(=C/c4ccc(-c5ccccc5C(=O)O)o4)c(=O)n3c2cc1C	36	i	-143	15	4	x
CCCCCc1c2c(cc(O)c1C(=O)O)OC(=O)c1c(cc(OC)cc1C(=O)CCCC)O2	62	+	-6	x	8	6
CCN(CC)C(=O)c1ccc(N)cc1	-2	i	6	13	-5	-3
Cc1cccc(/C=C/C(=O)c2ccc(NC3=NCCCS3)cc2)c1	-18	i	-23	-4	1	3
O=C(O)c1ccccc1SC1CC(=O)N(c2ccc3c(c2)OCO3)C1=O (stereo not drawn)	33	i	38*	1	20	8
CC(=O)Nc1ccc(N2CCCCC2)c(C(=O)Nc2cccc(C)c2)c1	-4	i	-2	-9	10	43*
O=c1c2ccccc2nc(SCc2nc(-c3ccccc3)no2)n1-c1ccc(F)cc1	87*	+	-8	14	11	0
COC(=O)c1ccccc1NC1=C/C(=N\S(=O)(=O)c2ccc(C(=O)O)cc2)c2ccccc2C1=O	19	i	32	92*	23	x
Nc1nc2ccc([N+](=O)[O-])cc2[nH]1	-2	i	-3	11	-1	9
C=CCN(Cc1cccs1)C(=O)CN1CCN(S(=O)(=O)c2ccc3c(c2)OCCCO3)CC1	x	x	-14	x	x	x
COc1ccc(-c2c(C(F)(F)F)[nH]n3c(=O)cc(-c4ccccc4)nc23)cc1	2	i	2	51*	10	3
O=C(CN1CCCC1)Nc1sc2c(c1C(=O)Nc1ccc(Br)cc1)CCC2	7	i	-2	4	0	x
CC(Cc1ccccc1)C(=O)N[C@@H](CO)Cc1ccccc1 (stereo partly drawn)	+	+	-2	14	6	8
COC(=O)C1=C(C)N(Cc2ccccc2)C(=NCc2ccc(OC)cc2)N[C@H]1c1cccc(F)c1	1	+	-115	2	-27	x
Cc1cc(NCCO)c2cc(O)ccc2n1	-13	i	-1	57*	9	11
N#CC1=C(N)OC2=C(C(=O)CC(c3ccco3)C2)C1c1ccc(OCc2c(F)cccc2Cl)cc1 (stereo not drawn)	-1	i	-22	-8	36	-6
CCCCNC1=CC(=O)C(NCCCC)=CC1=O	x	x	-11	x	x	x
O=C1Nc2ccccc2/C1=C/c1cnc(-c2ccccc2)[nH]1	u	u	60	20	48*	-60
O=C1C(c2ccccc2)=NCCN1C(c1ccc(F)cc1)c1nc2ccccc2[nH]1 (stereo not drawn)	x	x	-6	x	x	x
SMILES	eIF4H inh	PABP polyA inh	MLLE-PAM2 inh	UBC9 SUMO inh	HCV core dimer	eIF4E-4G inh
Cc1ccc(C)c(CC(=O)N2CCCCC2c2cc(C(=O)Nc3ccc(F)c(Cl)c3)no2)c1 (stereo not drawn)	x	x	-12	x	x	x
CCCC1C(c2ccc(OC)cc2)C(C#N)(C#N)C2(C#N)CC1(N)NC2=O (stereo not drawn)	58	+	0	30	2	-11
COc1ccc(N=C2S/C(=C\c3ccc(OCC(=O)O)cc3)C(=O)N2CCc2c[nH]c3ccccc23)cc1	89	+	-11	35	x	20
CCCCc1c(C)nc(N2CCCC2)[nH]c1=O	65*	i	1	11	-2	-3
Cn1c(SCC(=O)Nc2sccc2C(N)=O)nc2ccccc2c1=O	x	x	-6	x	x	x
C/C(=N\NC(=O)c1ccc(NS(=O)(=O)c2cccs2)cc1)c1cccs1	+	+	-3	20	-2	2
Cc1cc2cc(CNC(=O)Cc3ccc([N+](=O)[O-])cc3)ccc2n1C	47	i	40*	-63	4	0
O=C(NC(=S)Nc1cccc(Cl)c1N1CCOCC1)c1cccs1	-10	i	42*	-47	2	1
CC(=O)c1ccc(N2CCN(C(=O)c3cc(-c4ccncc4)nc4ccc(Cl)cc34)CC2)cc1	2	i	-10	15	6	x
COc1cc(NC(=O)c2cc(-c3ccccc3Cl)on2)cc(OC)c1OC	-4	i	10	-18	0	x
CCNC(=O)C1CCCN(C(=O)c2cccc(C#N)c2)CC1 (stereo not drawn)	x	x	5	x	x	x
Cc1cccc2cc(=O)[nH]c(C)c12	0	+	-86	-13	-7	-5
CC1CCCCC12NC(=O)N(CC(=O)Nc1sc3c(c1C(N)=O)CCC3)C2=O (stereo not drawn)	78*	+	-7	17	69*	1
O=C(Nc1nnc(C2CCCCC2)s1)C1CC(=O)N(c2ccccc2)C1 (stereo not drawn)	-3	i	11	13	-7	x
O=C(Nc1nnc(C2CC2)s1)C1CC(=O)N(c2ccc3c(c2)OCCO3)C1 (stereo not drawn)	96*	+	-14	0	22	25
CSc1ccccc1OCc1cc(C(=O)NCCN2CCCc3ccccc32)no1	32	i	-28	-11	2	x
COc1ccc(-c2noc(CSc3nc4ccccc4c(=O)n3-c3ccccc3)n2)cc1OC	-8	i	-1	0	8	-14
COC(=O)[C@@]1(C)[C@H]2C(=O)N(Cc3ccccc3)C(=O)[C@H]2[C@H]2CN=C(SCc3ccccc3)N21	x	x	-10	x	x	x
CC(C)(C)c1ccc(C(=O)N/C(=C\c2ccco2)C(=O)O)cc1	32	i	-1	11	7	2
CC(C)Cn1c(/C=C/c2ccco2)nc2ccccc21	83	i	-23	22	47*	4
O=C(CNc1ccccc1)N/N=C/c1cn(-c2ccccc2)nc1-c1ccccc1	+	+	-1	-2	15	-3
COCCN(C(=O)c1cccc(OC)c1)c1nnc(-c2ccncc2)s1	-4	i	1	-10	-7	12
COc1ccc(NC(=O)CN(C)C(=O)c2ccc(OCc3ccccc3)c(OC)c2)cc1	x	x	-19	x	2	x
CCN(CC)C(=O)[C@H]1C[C@H](CC(=O)NCc2ccc(OC)c(OC)c2)C(=O)N2CCc3c([nH]c4ccc(Cl)cc34)[C@]12C	x	x	-4	x	x	x
Cc1ccc(-n2c(-c3cc(-c4ccco4)[nH]n3)n[nH]c2=S)c(Br)c1	u	+	-75	68	17	-1
